Experimental data as given in ChEMBL document CHEMBL1275449, “Potent in vitro antifungal activities of naturally occurring acetylenic acids” (Antimicrob Agents Chemother, 2008).
≈ marks a conversion by molar mass, not a printed value. Calls of active or inactive are those of the source. The rule behind the calls is not given here.

What was measured:
Candida parapsilosis [1] = assay: Antifungal activity against Candida parapsilosis ATCC 22019 at 16.5 uM after 48 hrs by CLSI method; format: functional, organism-based
How it was run: (§1)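 Yeast suspensions made from 3-5 colonies off 24-72 h SD agar plates in saline. They were diluted by OD630 standard curve in RPMI 1640 (0.2% dextrose, 0.03% glutamine, 0.165 M MOPS, pH 7.0) to 1.5 × 10³ CFU/ml. Twofold dilutions (11 concentrations, 20% DMSO-saline) run in duplicate. OD530 read before and after 35°C, 48 h. Line values are top test concentrations; no-growth endpoints give MIC/MFC.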

Trichophyton rubrum [2] = assay: Antifungal activity against Trichophyton rubrum ATCC MYA-4438 by CLSI method; format: functional, organism-based
How it was run: (§2)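 Growth scraped from 1- to 6-week-old potato dextrose slants and filtered through Miracloth. Diluted in 5% Alamar blue-RPMI 1640 (MOPS pH 7.0) to 2.7 × 10⁴ CFU/ml. Eleven twofold dilutions in duplicate. Fluorescence at 544 nm excitation/590 nm emission read before and after 35°C, 5 days. IC50 fitted from percent growth. MIC taken as no detectable growth; MFC from clear or blue wells plated on PD agar.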

[3] = tested on: Trichophyton mentagrophytes; assay: Antifungal activity against Trichophyton mentagrophytes ATCC 9533 by CLSI method; format: functional, organism-based; how it was run: as §2
[4] = tested on: Trichophyton mentagrophytes; assay: Antifungal activity against Trichophyton mentagrophytes ATCC MYA-4439 by CLSI method; format: functional, organism-based; how it was run: as §2
Cryptococcus neoformans [5] = assay: Antifungal activity against Cryptococcus neoformans ATCC 66031 after 72 hrs by CLSI method; format: functional, organism-based; settings: ATCC 66031, 72 h
How it was run: (§3)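 SD broth replaced RPMI because growth in RPMI was poor; other CLSI conditions were kept. Inoculum was 1.5 × 10³ CFU/ml from colonies on SD agar, checked by plating. Twofold serial dilutions (11 concentrations) in 20% DMSO-saline were tested in duplicate. OD530 was read before and after incubation at 35°C for 72 h. Percent growth gave IC50; the MIC is the lowest concentration with no detectable growth.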

Cryptococcus neoformans [6] = assay: Antifungal activity against Cryptococcus neoformans ATCC 90113 after 72 hrs by CLSI method; format: functional, organism-based; settings: ATCC 90113, 72 h; how it was run: as §3
Candida tropicalis = assay: Antifungal activity against Candida tropicalis ATCC 750 after 48 hrs by CLSI method; format: functional, organism-based; settings: ATCC 750, 48 h; how it was run: as §1
Candida parapsilosis [7] = assay: Antifungal activity against Candida parapsilosis ATCC 22019 after 48 hrs by CLSI method; format: functional, organism-based; settings: Lodderomyces parapsilosis, ATCC 22019, 48 h; how it was run: as §1
Pichia kudriavzevii = assay: Antifungal activity against Candida krusei ATCC 6258 after 48 hrs by CLSI method; format: functional, organism-based; settings: ATCC 6258, 48 h
How it was run: (§4)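 Candida inocula came from 24–72-h SD agar colonies suspended in saline. They were diluted by OD630 standard curve into RPMI 1640 (0.2% dextrose, 0.03% glutamine, 0.165 M MOPS, pH 7.0) to 1.5 × 10³ CFU/ml. Compounds were run as 11 twofold dilutions in 20% DMSO-saline, in duplicate, at 35°C for 48 h, with OD530 read before and after. Percent growth at the top concentration, IC50, MIC, and MFC (SD agar plating) were derived.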

Nakaseomyces glabratus = assay: Antifungal activity against Candida glabrata ATCC 90030 after 48 hrs by CLSI methodCandida glabrata; format: functional, organism-based; settings: ATCC 90030, 48 h; how it was run: as §4
Candida albicans [8] = assay: Antifungal activity against Fluconazole resistant Candida albicans clinical isolate 17 after 48 hrs by CLSI method; format: functional, organism-based
How it was run: (§5)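 CLSI broth microdilution. Colonies from 24–72 h SD agar suspended in saline and sized by OD630 standard curve. Inoculum 1.5 × 10³ CFU/ml (final) in RPMI 1640 (0.2% dextrose, 0.03% glutamine, 0.165 M MOPS, pH 7.0). Twofold dilutions (11 levels) from 20% DMSO-saline, in duplicate. 35°C for 48 h, OD530 read before and after. IC50 fitted from % growth. MIC: no detectable growth. MFC: subculture onto SD agar.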

Aspergillus fumigatus [9] = assay: Antifungal activity against Aspergillus fumigatus ATCC 204305 at 16.5 uM after 48 hrs by CLSI method; format: functional, organism-based
Candida albicans [10] = assay: Antifungal activity against Fluconazole resistant Candida albicans clinical isolate 1 after 48 hrs by CLSI method; format: functional, organism-based; how it was run: as §5
Aspergillus fumigatus [11] = assay: Antifungal activity against Aspergillus fumigatus ATCC 90906 at 16.5 uM after 48 hrs by CLSI method; format: functional, organism-based
Aspergillus flavus = assay: Antifungal activity against Aspergillus flavus ATCC 204304 at 16.5 uM after 48 hrs by CLSI method; format: functional, organism-based
Candida albicans [12] = assay: Antifungal activity against Candida albicans ATCC 200955 after 48 hrs by CLSI method; format: functional, organism-based; settings: ATCC 200955, 48 h; how it was run: as §5
Aspergillus niger = assay: Antifungal activity against Aspergillus niger ATCC 16404 at 16.5 uM after 48 hrs by CLSI method; format: functional, organism-based
Candida albicans [13] = assay: Antifungal activity against Candida albicans ATCC 90028 after 48 hrs by CLSI method; format: functional, organism-based; settings: ATCC 90028, 48 h; how it was run: as §5
[14] = tested on: Trichophyton mentagrophytes; assay: Antifungal activity against Trichophyton mentagrophytes ATCC MYA-4439 at 16.5 uM after 5 days by CLSI method; format: functional, organism-based
Candida albicans [15] = assay: Antifungal activity against Candida albicans ATCC 32354 after 48 hrs by CLSI method; format: functional, organism-based; settings: ATCC 32354, 48 h; how it was run: as §5
[16] = tested on: Trichophyton mentagrophytes; assay: Antifungal activity against Trichophyton mentagrophytes ATCC 9533 at 16.5 uM after 5 days by CLSI method; format: functional, organism-based
Trichophyton rubrum [17] = assay: Antifungal activity against Trichophyton rubrum ATCC MYA-4438 at 16.5 uM after 5 days by CLSI method; format: functional, organism-based
Trichophyton rubrum [18] = assay: Antifungal activity against Trichophyton rubrum ATCC 10218 at 16.5 uM after 5 days by CLSI method; format: functional, organism-based
Candida albicans [19] = assay: Antifungal activity against Candida albicans ATCC 14053 after 48 hrs by CLSI method; format: functional, organism-based; settings: ATCC 14053, 48 h; how it was run: as §5
Candida albicans [20] = assay: Antifungal activity against Candida albicans ATCC 60193 after 48 hrs by CLSI method; format: functional, organism-based; settings: ATCC 60193, 48 h; how it was run: as §5
Aspergillus fumigatus [21] = assay: Antifungal activity against Aspergillus fumigatus ATCC 90906 after 48 h by CLSI method; settings: ATCC 90906, 48 h

## CC[C@H](C)C[C@H](C)CCCCCCCCC(=O)N[C@H]1C[C@@H](O)[C@@H](NCCN)NC(=O)[C@@H]2[C@@H](O)CCN2C(=O)[C@H]([C@H](O)CCN)NC(=O)[C@H]([C@H](O)[C@@H](O)c2ccc(O)cc2)NC(=O)[C@@H]2C[C@@H](O)CN2C(=O)[C@H]([C@@H](C)O)NC1=O [CASPOFUNGIN]
Candida parapsilosis [1]
  Activity: inactive
Trichophyton rubrum [2]
  IC50: 60 nM
  MIC: 0.1 µM (≈ 0.109 µg/mL)
[3]
  IC50: 300 nM
[4]
  IC50: 200 nM
Cryptococcus neoformans [5]
  IC50: 100 nM
  MFC: 1 µM (≈ 1.09 µg/mL)
  MIC: 0.5 µM (≈ 0.547 µg/mL)
Cryptococcus neoformans [6]
  IC50: 400 nM
  MFC: 2.1 µM (≈ 2.3 µg/mL)
  MIC: 1 µM (≈ 1.09 µg/mL)
Candida tropicalis
  IC50: 60 nM
  MFC: 0.26 µM (≈ 0.284 µg/mL)
  MIC: 0.1 µM (≈ 0.109 µg/mL)
Candida parapsilosis [7]
  IC50: 200 nM
  MIC: 0.5 µM (≈ 0.547 µg/mL)
Pichia kudriavzevii
  IC50: 100 nM
  MFC: 1 µM (≈ 1.09 µg/mL)
  MIC: 0.4 µM (≈ 0.437 µg/mL)
Nakaseomyces glabratus
  IC50: 50 nM
  MFC: 0.26 µM (≈ 0.284 µg/mL)
  MIC: 0.13 µM (≈ 0.142 µg/mL)
Candida albicans [8]
  IC50: 40 nM
  MFC: 0.26 µM (≈ 0.284 µg/mL)
  MIC: 0.13 µM (≈ 0.142 µg/mL)
Aspergillus fumigatus [9]
  Activity: inactive
Candida albicans [10]
  IC50: 50 nM
  MFC: 0.26 µM (≈ 0.284 µg/mL)
  MIC: 0.1 µM (≈ 0.109 µg/mL)
Aspergillus fumigatus [11]
  Activity: inactive
Aspergillus flavus
  Activity: inactive
Candida albicans [12]
  IC50: 50 nM
  MFC: 0.13 µM (≈ 0.142 µg/mL)
  MIC: 0.13 µM (≈ 0.142 µg/mL)
Aspergillus niger
  Activity: inactive
Candida albicans [13]
  IC50: 60 nM
  MFC: 0.26 µM (≈ 0.284 µg/mL)
  MIC: 0.19 µM (≈ 0.208 µg/mL)
[14]
  Activity: inactive
Candida albicans [15]
  IC50: 70 nM
  MFC: 1.03 µM (≈ 1.13 µg/mL)
  MIC: 0.13 µM (≈ 0.142 µg/mL)
[16]
  Activity: inactive
Trichophyton rubrum [17]
  Activity: inactive
Trichophyton rubrum [18]
  Activity: inactive
Candida albicans [19]
  IC50: 50 nM
  MFC: 0.26 µM (≈ 0.284 µg/mL)
  MIC: 0.1 µM (≈ 0.109 µg/mL)
Candida albicans [20]
  IC50: 30 nM
  MFC: 0.52 µM (≈ 0.569 µg/mL)
  MIC: 0.1 µM (≈ 0.109 µg/mL)
Aspergillus fumigatus [21]
  IC50: 200 nM
  MIC: 16.5 µM (≈ 18 µg/mL)
